This passage reports Tm and folding enthalpy results from the array DNA melting data of Ke et al. (doi:10.1101/2024.01.08.574731).

Series [1] can be described thus: melting temperature; fluorescence melt of hairpins on a sequencing array, two-state fit, raised by 9.35 °C to match UV melts. The settings on record: sodium 0.088 M. Put shortly:
(§1)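 Bootstrapped two-state fits yielded melting temperature and folding enthalpy for library hairpins. Cy3 fluorescence, with annealed Cy3 and quencher oligos, was imaged on a sequenced MiSeq flow cell in 50 mM Na-HEPES pH 8.0, 25 mM NaCl in 2.5 °C steps up to 60 °C, and normalised to pre-quench Cy3 and to control constructs. Four replicates were combined by inverse variance, and fitted temperatures were raised by 9.35 °C to match UV melts.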

The nature of series [2]: folding enthalpy; higher = less favourable; fluorescence melt of hairpins on a sequencing array, two-state fit. The settings on record: sodium 0.088 M. Summed up:
as §1

Take GATGTTCCGAAAGGAATC (((..(((....)))))): in series [1], the Tm came to 32.4 °C. Besides, the folding enthalpy in series [2] was -13.2 kcal/mol.
The corresponding values for GATGTTGCGAAAGCAATC (((..(((....)))))) are 32.7 °C and -10.9 kcal/mol.
GATTAACGAAAGTTATC (((.(((....)))))): the Tm in series [1] came to 31.3 °C. Further, the folding enthalpy in series [2] is -13.2 kcal/mol.
Consider GATTACCCGAAAGGGATC (((..(((....)))))), for which the Tm in series [1] was 26.3 °C. In addition, the folding enthalpy in series [2] was -12.1 kcal/mol.
The corresponding values for GATTACCGAAAGGTCATC (((.(((....))).))) are 38.2 °C and -28.8 kcal/mol.
Turning to GATTACGAAAGTAAAATC ((((((....)))..))), the Tm in series [1] was 28.5 °C. Besides, the folding enthalpy in series [2] is -17.6 kcal/mol.
As for GATTACGAAAGTAGATC ((((((....))).))), the Tm in series [1] amounted to 29 °C. The folding enthalpy in series [2] is -19 kcal/mol.
For GATTAGGGAAACTTAATC (((((.(....).))))), the Tm in series [1] is 29.1 °C. Also, the folding enthalpy in series [2] is -17.3 kcal/mol.
Turning to GATTATGCGAAAGCAATC (((..(((....)))))), the Tm in series [1] was found to be 23.4 °C. In addition, the folding enthalpy in series [2] was -9.91 kcal/mol.
Regarding GATTCCCCGAAAGGGATC (((..(((....)))))), the Tm in series [1] was determined as 29.2 °C. Further, the folding enthalpy in series [2] is -12.2 kcal/mol.
Consider GATTCCGAAAGGAGAATC ((((((....)))..))), for which, in series [1], the Tm is 32.7 °C. The folding enthalpy in series [2] was -17.4 kcal/mol.
For the sequence GATTCCGAAAGGAGCATC ((((((....)))..))), in series [1], the Tm is 27.3 °C. For the same sequence, the folding enthalpy in series [2] was -11.6 kcal/mol.
As for GATTCCGGAAACGAAATC ((((.((....)).)))), the Tm in series [1] was determined as 34.3 °C. Further, in series [2], the folding enthalpy is -31.6 kcal/mol.
The corresponding values for GATTCGAAAGAATC (((((....))))) are 51.5 °C and -29.7 kcal/mol.
On the same counts, the results for GATTCGGAAACGAATC ((((((....)))))) are 58.6 °C and -32.2 kcal/mol.
As for GATTCTGGAAACAGAACC (.(((((....))))).), the Tm in series [1] worked out at 33.6 °C. In series [2], the folding enthalpy was -17.6 kcal/mol.
On to GATTCTGGAAACAGAATC (((((((....))))))), for which the Tm in series [1] worked out at 55 °C. In addition, in series [2], the folding enthalpy is -43.9 kcal/mol.
On the same counts, the results for GATTGAGGAAACTCAATC (((((((....))))))) are 53.6 °C and -52.3 kcal/mol.
Consider GATTGCCGAAAGGCTATC (((.(((....))).))), for which the Tm in series [1] came out at 51.4 °C. In addition, the folding enthalpy in series [2] was -19.1 kcal/mol.
As for GATTGCGAAAGCAACATC ((((((....)))..))), the Tm in series [1] came to 28.5 °C. Besides, the folding enthalpy in series [2] is -9.24 kcal/mol.
GATTGCGAAAGCAGTATC ((((((....)))..))): the Tm in series [1] was 32.1 °C. Besides, in series [2], the folding enthalpy is -10.9 kcal/mol.
For the sequence GATTGCGAAAGCATAATC ((((((....)))..))), the Tm in series [1] came to 33.1 °C. For the same sequence, in series [2], the folding enthalpy is -12.8 kcal/mol.
With GATTGCGAAAGCATGATC ((((((....)))..))), the Tm in series [1] amounted to 36.3 °C. Besides, the folding enthalpy in series [2] was -11.6 kcal/mol.
In the case of GATTGGCCGAAAGGCATC (((..(((....)))))), the Tm in series [1] amounted to 28.5 °C. Also, the folding enthalpy in series [2] is -9.53 kcal/mol.
Consider GATTGGCGAAAGCCGATC (((.(((....))).))), for which the Tm in series [1] stood at 56.8 °C. Further, the folding enthalpy in series [2] was -25.8 kcal/mol.
GATTGGGGAAACCCGATC (((.(((....))).))): in series [1], the Tm turned out to be 48.8 °C. Besides, the folding enthalpy in series [2] was -35 kcal/mol.
Consider GATTGGGGAAACCTAATC ((((.((....)).)))), for which the Tm in series [1] stood at 37.5 °C. Besides, the folding enthalpy in series [2] was -29.3 kcal/mol.
Take GATTGTACGAAAGTAATC (((..(((....)))))): the Tm in series [1] amounted to 28.1 °C. The folding enthalpy in series [2] was -18.7 kcal/mol.
For GATTGTGCGAAAGCAATC (((..(((....)))))), the Tm in series [1] stood at 34 °C. For the same sequence, in series [2], the folding enthalpy is -12.8 kcal/mol.
Regarding GATTGTGGAAACACAGTC ((.((((....)))).)), the Tm in series [1] came out at 42.6 °C. In addition, the folding enthalpy in series [2] is -26.4 kcal/mol.
Consider GATTTAGGAAACTAGATC (((.(((....))).))), for which, in series [1], the Tm was 28.3 °C. Besides, the folding enthalpy in series [2] is -27.5 kcal/mol.
On the same counts, the results for GATTTCCGAAAGGAATC (((.(((....)))))) are 42.9 °C and -16.4 kcal/mol.
As to GATTTCCGAAAGGATATC (((.(((....))).))), the Tm in series [1] came out at 42 °C. Moreover, in series [2], the folding enthalpy was -24.6 kcal/mol.
As for GATTTCGGAAACGAAATC (((((((....))))))), the Tm in series [1] is 58.1 °C. In addition, the folding enthalpy in series [2] is -41.2 kcal/mol.
As for GATTTGCCGAAAGGCATC (((..(((....)))))), the Tm in series [1] was found to be 21.9 °C. In addition, the folding enthalpy in series [2] was -5.81 kcal/mol.
As for GATTTGCGAAAGCACATC (((.(((....))).))), the Tm in series [1] came out at 43.9 °C. For the same sequence, the folding enthalpy in series [2] was -19.9 kcal/mol.
On the same counts, the results for GATTTGGGAAACCAAACC (.(((((....))))).) are 34 °C and -19.4 kcal/mol.
